Assay results as given in ChEMBL document CHEMBL3425411, “Synthesis of β-Carboline-Based N-Heterocyclic Carbenes and Their Antiproliferative and Antimetastatic Activities against Human Breast Cancer Cells” (J Med Chem, 2015).
Active and inactive are the calls of the source. The calls are words filed in the database; no cut-off is given here.

What was measured:
MDA-MB-231 [1] = experiment: Induction of apoptosis in human MDA-MB-231 cells assessed as early apoptotic cells at 10 uM after 24 hrs by annexin V-propidium iodide/Alexa Fluor 488 staining-based flow cytometric analysis (reference value: 4.05 to 4.68%); type: functional
MDA-MB-231 [2] = experiment: Induction of apoptosis in human MDA-MB-231 cells assessed as early apoptotic cells at 7.5 uM after 24 hrs by annexin V-propidium iodide/Alexa Fluor 488 staining-based flow cytometric analysis (reference value: 4.05 to 4.68%); type: functional
MDA-MB-231 [3] = experiment: Induction of apoptosis in human MDA-MB-231 cells assessed as late apoptotic cells at 5 uM after 24 hrs by annexin V-propidium iodide/Alexa Fluor 488 staining-based flow cytometric analysis (reference value: 2.08 to 3.78%); type: functional
Summary of the method: (§1)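 MDA-MB-231 cells, about 2 × 10⁵ per well, seeded in triplicate and treated for 24 h in RPMI-1640 with 10% FBS. Stained with Alexa Fluor 488 annexin V and propidium iodide, then read by flow cytometry. AV+/PI+ events were counted as late apoptotic and reported as percentage of cells relative to control. Three independent experiments, mean ± SEM.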

MDA-MB-231 [4] = experiment: Induction of apoptosis in human MDA-MB-231 cells assessed as late apoptotic cells at 10 uM after 24 hrs by annexin V-propidium iodide/Alexa Fluor 488 staining-based flow cytometric analysis (reference value: 2.08 to 3.78%); type: functional; summary of the method: as §1
MDA-MB-231 [5] = experiment: Induction of apoptosis in human MDA-MB-231 cells assessed as early apoptotic cells at 5 uM after 24 hrs by annexin V-propidium iodide/Alexa Fluor 488 staining-based flow cytometric analysis (reference value: 4.05 to 4.68%); type: functional
MCF7 = experiment: Cytotoxicity against human MCF7 cells assessed as growth inhibition after 24 to 72 hrs by MTT assay; type: functional, cell-based
Summary of the method: (§2)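 About 5000 cells/well were grown 24 h in RPMI-1640 with 10% FBS, then given fresh medium with compound at various concentrations (from 10 mM DMSO stocks) for 24, 48 and 72 h. MTT (5 mg/mL stock) was added for 2 h and formazan dissolved in DMSO. Absorbance was read at 595 nm and expressed as percent proliferation versus DMSO control.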

MDA-MB-468 = experiment: Cytotoxicity against human MDA-MB-468 cells assessed as growth inhibition after 24 to 72 hrs by MTT assay; type: functional, cell-based; summary of the method: as §2
MDA-MB-231 [6] = experiment: Induction of apoptosis in human MDA-MB-231 cells assessed as late apoptotic cells at 2.5 uM after 24 hrs by annexin V-propidium iodide/Alexa Fluor 488 staining-based flow cytometric analysis (reference value: 2.08 to 3.78%); type: functional; summary of the method: as §1
MDA-MB-231 [7] = experiment: Antimigratory activity against human MDA-MB-231 cells at >= 2.5 uM after 48 hrs by transwell assay
MDA-MB-231 [8] = experiment: Induction of apoptosis in human MDA-MB-231 cells assessed as early apoptotic cells at 2.5 uM after 24 hrs by annexin V-propidium iodide/Alexa Fluor 488 staining-based flow cytometric analysis (reference value: 4.05 to 4.68%); type: functional
MDA-MB-231 [9] = experiment: Cell cycle arrest in human MDA-MB-231 cells assessed as accumulation at G2/M phase at 5 uM after 24 hrs by propidium iodide staining-based flow cytometric analysis (reference value: 18.2 to 23.1%); type: functional
MDA-MB-231 [10] = experiment: Cell cycle arrest in human MDA-MB-231 cells assessed as accumulation at G2/M phase at 7.5 uM after 24 hrs by propidium iodide staining-based flow cytometric analysis (reference value: 18.2 to 23.1%); type: functional
[11] = Cytotoxicity against human H1299 cells assessed as growth inhibition after 24 to 72 hrs by MTT assay; type: functional, cell-based; settings: NCI-H1299; summary of the method: as §2
MDA-MB-231 [12] = experiment: Cell cycle arrest in human MDA-MB-231 cells assessed as accumulation at G0/G1 phase at 5 uM after 24 hrs by propidium iodide staining-based flow cytometric analysis (reference value: 44.3 to 47.1%); type: functional
MDA-MB-231 [13] = experiment: Induction of apoptosis in human MDA-MB-231 cells after 24 hrs by annexin V-propidium iodide/Alexa Fluor 488 staining-based flow cytometric analysis; type: functional, cell-based
MDA-MB-231 [14] = experiment: Induction of apoptosis in human MDA-MB-231 cells assessed as late apoptotic cells at 7.5 uM after 24 hrs by annexin V-propidium iodide/Alexa Fluor 488 staining-based flow cytometric analysis (reference value: 2.08 to 3.78%); type: functional; summary of the method: as §1
MDA-MB-231 [15] = experiment: Cell cycle arrest in human MDA-MB-231 cells assessed as accumulation at S phase at 7.5 uM after 24 hrs by propidium iodide staining-based flow cytometric analysis (reference value: 32.5 to 34.7%); type: functional
4T1 = experiment: Antitumor activity against mouse 4T1 cells allografted in Balb/c mouse assessed as tumor growth inhibition at 10 mg/kg, po administered every alternative day for 5 weeks measured twice a week during compound dosing relative to control; type: functional
Summary of the method: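 4T1 cells (7 × 10⁵) were injected into the second right mammary fat pad of 8-week-old female Balb/c mice, with a booster of about 5 × 10⁵ cells 4 days later. One week after the booster, dosing began at 10 mg/kg by oral gavage on alternate days for 5 weeks (n = 6). Controls received vehicle. Tumor size and body weight were measured twice weekly.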

MDA-MB-231 [16] = experiment: Cell cycle arrest in human MDA-MB-231 cells assessed as accumulation at G0/G1 phase at 2.5 uM after 24 hrs by propidium iodide staining-based flow cytometric analysis (reference value: 44.3 to 47.1%); type: functional
MDA-MB-231 [17] = experiment: Cell cycle arrest in human MDA-MB-231 cells assessed as accumulation at S phase at 5 uM after 24 hrs by propidium iodide staining-based flow cytometric analysis (reference value: 32.5 to 34.7%); type: functional
Mus musculus = experiment: Toxicity in Balb/c mouse allografted with mouse 4T1 cells assessed as reduction in body weight at 10 mg/kg, po administered every alternative day for 5 weeks measured twice a week during compound dosing; type: organism-based; design: dose 10 mg/kg, route oral; settings: in vivo, 840 h
Summary of the method: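 Female Balb/c mice, 8 weeks old, given 7 × 10⁵ 4T1 cells into the second right mammary fat pad, plus a booster of about 5 × 10⁵ cells after 4 days. One week later, 10 mg/kg by oral gavage on alternate days for 5 weeks, n = 6. Vehicle-dosed controls. Body weight and tumour size measured twice weekly.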

MDA-MB-231 [18] = experiment: Induction of apoptosis in human MDA-MB-231 cells assessed as depolarization of mitochondrial membrane potential after 24 hrs by JC-1 staining-based flow cytometric analysis; type: functional, cell-based
Summary of the method: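 Cells were seeded in 60 mm dishes, grown 24 h, then treated with compound for 24 h. Cells were stained with JC-1 and analysed by flow cytometry. Depolarization was read as green-only cells and as a fall in red/green fluorescence ratio, normalized to control. Three independent experiments, mean ± SEM.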

MDA-MB-231 [19] = experiment: Cell cycle arrest in human MDA-MB-231 cells assessed as accumulation at G2/M phase after 24 hrs by propidium iodide staining-based flow cytometric analysis; type: functional
MDA-MB-231 [20] = experiment: Cell cycle arrest in human MDA-MB-231 cells assessed as accumulation at G2/M phase at 2.5 uM after 24 hrs by propidium iodide staining-based flow cytometric analysis (reference value: 18.2 to 23.1%); type: functional
MDA-MB-231 [21] = experiment: Cell cycle arrest in human MDA-MB-231 cells assessed as accumulation at G0/G1 phase at 7.5 uM after 24 hrs by propidium iodide staining-based flow cytometric analysis (reference value: 44.3 to 47.1%); type: functional

| Structure (SMILES) | Activity (MDA-MB-231 [1]) | Activity (MDA-MB-231 [2]) | Activity (MDA-MB-231 [3]) | Activity (MDA-MB-231 [4]) | Activity (MDA-MB-231 [5]) | IC50 (MCF7) | IC50 (MDA-MB-468) | Activity (MDA-MB-231 [6]) | Activity (MDA-MB-231 [7]) | Activity (MDA-MB-231 [8]) | Activity (MDA-MB-231 [9]) | Activity (MDA-MB-231 [10]) | IC50 [11] | Activity (MDA-MB-231 [12]) | Activity (MDA-MB-231 [13]) | Activity (MDA-MB-231 [14]) | Activity (MDA-MB-231 [15]) | Activity (MDA-MB-231 [16]) | Activity (MDA-MB-231 [17]) | Activity (Mus musculus) | also measured |
| --- | --- | --- | --- | --- | --- | --- | --- | --- | --- | --- | --- | --- | --- | --- | --- | --- | --- | --- | --- | --- | --- |
| COC(=O)c1cc2c3ccccc3[nH]c2c2cn(-c3ccc(F)cc3Cl)c[n+]12.[Cl-] | 14.4% | 12.14% | 3.26% | 11.92% | 4.72% | 6.8 µM | 5.94 µM | 1.16% | Active | 2.21% | 33.9% | 40.6% | 5.13 µM | 46.6% | Dose-dependent effect | 7.04% | 28.22% | 46.7% | 21.8% | Non-toxic | TGI (4T1): inactive; Activity (MDA-MB-231 [18]): Dose-dependent effect; Activity (MDA-MB-231 [19]): Dose-dependent effect; Activity (MDA-MB-231 [20]): 23.4%; Activity (MDA-MB-231 [21]): 31.1% |
| COC(=O)c1cc2c3ccccc3[nH]c2c2cn(-c3ccc(C(F)(F)F)cc3)c[n+]12.[Cl-] | 14.3% | 9.28% | 2.31% | 14.31% | 5.23% | 14.2 µM | 11.1 µM | 2.87% | Active | 4.4% | 35.5% | 38.2% | 4.48 µM | 45.3% | Dose-dependent effect | 9.02% | 27.6% | 50.4% | 19% | Non-toxic | inhibition in vivo at 10 mg/kg (4T1; 4T1, 840 h, read-out: TGI): 20%; Activity (MDA-MB-231 [18]): Dose-dependent effect; Activity (MDA-MB-231 [19]): Dose-dependent effect; Activity (MDA-MB-231 [20]): 22.8%; Activity (MDA-MB-231 [21]): 34.1% |
| COC(=O)c1cc2c3ccccc3[nH]c2c2cn(-c3ccc(C)cc3Br)c[n+]12.[Cl-] | 55.63% | 24.22% | 4.06% | 25.32% | 6.93% | 6.9 µM | 5.78 µM | 3.49% | Active | 5.42% | 34.7% | 32.5% | 7.8 µM | 47.3% | Dose-dependent effect | 16.58% | 24.4% | 56.8% | 17.9% | Non-toxic | TGI (4T1): inactive; Activity (MDA-MB-231 [18]): Dose-dependent effect; Activity (MDA-MB-231 [19]): Dose-dependent effect; Activity (MDA-MB-231 [20]): 23.6%; Activity (MDA-MB-231 [21]): 43% |
